{"source": "ChEMBL document CHEMBL1141258", "about": "“Prismatomerin, a new iridoid from Prismatomeris tetrandra. Structure elucidation, determination of absolute configuration, and cytotoxicity” (J Nat Prod, 2007)", "key": {"SK-MEL-5": {"test_system": "SK-MEL-5", "assay": "Growth inhibition of human SKMEL5 cells after 48 hrs by SRB assay", "format": "functional", "procedure,_shortened": "(§1)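 Run at NCI in the 60-human-tumor-cell-line anticancer screen. Each compound was tested at a minimum of five concentrations at 10-fold dilutions.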"}, "A498": {"test_system": "A498", "assay": "Growth inhibition of human A498 cells after 48 hrs by SRB assay", "format": "functional", "conditions": "A498, 48 h", "procedure,_shortened": "as §1"}, "SR": {"test_system": "SR", "assay": "Growth inhibition of human SR cells after 48 hrs by SRB assay", "format": "functional", "procedure,_shortened": "as §1"}, "UO-31": {"test_system": "UO-31", "assay": "Growth inhibition of human UO31 cells after 48 hrs by SRB assay", "format": "functional", "conditions": "UO-31, 48 h", "procedure,_shortened": "(§2)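 NCI 60 human tumour cell line in vitro anticancer screen, run at NCI. Compound tested at a minimum of five concentrations in 10-fold dilutions per cell line.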"}, "SF-539": {"test_system": "SF-539", "assay": "Growth inhibition of human SF539 cells after 48 hrs by SRB assay", "format": "functional", "conditions": "SF-539, 48 h", "procedure,_shortened": "as §1"}, "A549": {"test_system": "A549", "assay": "Antiproliferative activity against human A549 cells after 5 days by MTT assay", "conditions": "A549, 120 h"}, "[1]": {"assay": "Antiproliferative activity against human KB31 cells after 5 days by MTT assay", "conditions": "KB 3-1, 120 h"}, "U-251": {"test_system": "U-251", "assay": "Growth inhibition of human U251 cells after 48 hrs by SRB assay", "format": "functional", "conditions": "U-251, 48 h", "procedure,_shortened": "as §1"}, "HL-60": {"test_system": "HL-60", "assay": "Growth inhibition of human HL60 cells after 48 hrs by SRB assay", "format": "functional", "conditions": "HL-60, 48 h", "procedure,_shortened": "as §2"}, "LOX IMVI": {"test_system": "LOX IMVI", "assay": "Growth inhibition of human LOXIMVI cells after 48 hrs by SRB assay", "format": "functional", "procedure,_shortened": "as §1"}, "786-0": {"test_system": "786-0", "assay": "Growth inhibition of human 786-0 cells after 48 hrs by SRB assay", "format": "functional", "conditions": "786-0, 48 h", "procedure,_shortened": "as §1"}, "SK-MEL-28": {"test_system": "SK-MEL-28", "assay": "Growth inhibition of human SK-MEL28 cells after 48 hrs by SRB assay", "format": "functional", "conditions": "SK-MEL-28, 48 h", "procedure,_shortened": "as §2"}, "ACHN": {"test_system": "ACHN", "assay": "Growth inhibition of human ACHN cells after 48 hrs by SRB assay", "format": "functional", "procedure,_shortened": "as §2"}, "SF-295": {"test_system": "SF-295", "assay": "Growth inhibition of human SF295 cells after 48 hrs by SRB assay", "format": "functional", "procedure,_shortened": "as §1"}, "SW-620": {"test_system": "SW-620", "assay": "Growth inhibition of human SW620 cells after 48 hrs by SRB assay", "format": "functional", "conditions": "SW-620, 48 h", "procedure,_shortened": "as §2"}, "HT-29": {"test_system": "HT-29", "assay": "Growth inhibition of human HT29 cells after 48 hrs by SRB assay", "format": "functional", "conditions": "HT-29, 48 h", "procedure,_shortened": "as §2"}, "OVCAR-4": {"test_system": "OVCAR-4", "assay": "Growth inhibition of human OVACAR4 cells after 48 hrs by SRB assay", "format": "functional", "conditions": "OVCAR-4, 48 h", "procedure,_shortened": "as §1"}, "HCT-116": {"test_system": "HCT-116", "assay": "Growth inhibition of human HCT116 cells after 48 hrs by SRB assay", "format": "functional", "procedure,_shortened": "as §1"}, "SN12C": {"test_system": "SN12C", "assay": "Growth inhibition of human SN12C cells after 48 hrs by SRB assay", "format": "functional", "procedure,_shortened": "as §1"}, "MOLT-4": {"test_system": "MOLT-4", "assay": "Growth inhibition of human MOLT4 cells after 48 hrs by SRB assay", "format": "functional", "conditions": "MOLT-4, 48 h", "procedure,_shortened": "as §1"}, "SK-MEL-2": {"test_system": "SK-MEL-2", "assay": "Growth inhibition of human SK-MEL2 cells after 48 hrs by SRB assay", "format": "functional", "procedure,_shortened": "as §1"}, "L929": {"test_system": "L929", "assay": "Antiproliferative activity against mouse L929 cells after 5 days by SRB assay", "format": "cell-based", "conditions": "L929, 120 h"}, "PC-3": {"test_system": "PC-3", "assay": "Growth inhibition of human PC3 cells after 48 hrs by SRB assay", "format": "functional", "conditions": "PC-3, 48 h", "procedure,_shortened": "as §2"}, "TK-10": {"test_system": "TK-10", "assay": "Growth inhibition of human TK10 cells after 48 hrs by SRB assay", "format": "functional", "conditions": "TK-10, 48 h", "procedure,_shortened": "as §2"}, "NCI-H226": {"test_system": "NCI-H226", "assay": "Growth inhibition of human NCIH226 cells after 48 hrs by SRB assay", "format": "functional", "conditions": "NCI-H226, 48 h", "procedure,_shortened": "as §1"}, "[2]": {"conditions": "read-out: Log LC50 (the source's name) (converted)"}}, "note": "Active and inactive are the calls of the source. The rule behind the calls is not given here."}
{"molecule": "COC(=O)C1=CO[C@@H]2O[C@H]3/C(=C\\c4ccc(O)cc4)C(=O)O[C@]34C=C[C@H]1[C@H]24", "note": "[PRISMATOMERIN]", "values": [{"measurement": "Activity", "setting": "SK-MEL-5", "value": "inactive"}, {"measurement": "GI50", "setting": "SK-MEL-5; SK-MEL-5, 48 h", "value": "< 10", "unit": "nM"}, {"measurement": "TGI", "setting": "SK-MEL-5; SK-MEL-5, 48 h, read-out: Log TGI (converted)", "value": 186, "unit": "nM"}, {"measurement": "GI50", "setting": "A498", "value": 234, "unit": "nM"}, {"measurement": "CC50", "setting": "A498; [2]", "value": 871, "unit": "nM"}, {"measurement": "TGI", "setting": "A498; read-out: Log TGI (converted)", "value": 457, "unit": "nM"}, {"measurement": "GI50", "setting": "SR", "value": 10.5, "unit": "nM"}, {"measurement": "CC50", "setting": "SR; [2]", "value": "> 100000", "unit": "nM"}, {"measurement": "TGI", "setting": "SR; read-out: Log TGI (converted)", "value": 468, "unit": "nM"}, {"measurement": "GI50", "setting": "UO-31", "value": 120, "unit": "nM"}, {"measurement": "CC50", "setting": "UO-31; [2]", "value": 813, "unit": "nM"}, {"measurement": "GI50", "setting": "SF-539", "value": 257, "unit": "nM"}, {"measurement": "CC50", "setting": "SF-539; [2]", "value": "> 100000", "unit": "nM"}, {"measurement": "TGI", "setting": "SF-539; read-out: Log TGI (converted)", "value": 457, "unit": "nM"}, {"measurement": "IC50", "setting": "A549", "value": 1410, "unit": "nM"}, {"measurement": "IC50", "setting": "[1]", "value": 410, "unit": "nM"}, {"measurement": "GI50", "setting": "U-251", "value": 295, "unit": "nM"}, {"measurement": "CC50", "setting": "U-251; [2]", "value": 60300, "unit": "nM"}, {"measurement": "TGI", "setting": "U-251; read-out: Log TGI (converted)", "value": 955, "unit": "nM"}, {"measurement": "GI50", "setting": "HL-60", "value": "< 10", "unit": "nM"}, {"measurement": "CC50", "setting": "HL-60; [2]", "value": "> 100000", "unit": "nM"}, {"measurement": "GI50", "setting": "LOX IMVI", "value": 20.9, "unit": "nM"}, {"measurement": "CC50", "setting": "LOX IMVI; [2]", "value": 708, "unit": "nM"}, {"measurement": "TGI", "setting": "LOX IMVI; read-out: Log TGI (converted)", "value": 240, "unit": "nM"}, {"measurement": "GI50", "setting": "786-0", "value": 19.5, "unit": "nM"}, {"measurement": "CC50", "setting": "786-0; [2]", "value": 550, "unit": "nM"}, {"measurement": "TGI", "setting": "786-0; read-out: Log TGI (converted)", "value": 195, "unit": "nM"}, {"measurement": "GI50", "setting": "SK-MEL-28", "value": 316, "unit": "nM"}, {"measurement": "CC50", "setting": "SK-MEL-28; [2]", "value": "> 100000", "unit": "nM"}, {"measurement": "GI50", "setting": "ACHN", "value": "< 10", "unit": "nM"}, {"measurement": "CC50", "setting": "ACHN; [2]", "value": 2090, "unit": "nM"}, {"measurement": "Activity", "setting": "SF-295", "value": "inactive"}, {"measurement": "GI50", "setting": "SF-295; SF-295, 48 h", "value": 589, "unit": "nM"}, {"measurement": "GI50", "setting": "SW-620", "value": "< 10", "unit": "nM"}, {"measurement": "CC50", "setting": "SW-620; [2]", "value": "> 100000", "unit": "nM"}, {"measurement": "GI50", "setting": "HT-29", "value": 107, "unit": "nM"}, {"measurement": "CC50", "setting": "HT-29; [2]", "value": "> 100000", "unit": "nM"}, {"measurement": "GI50", "setting": "OVCAR-4", "value": 575, "unit": "nM"}, {"measurement": "CC50", "setting": "OVCAR-4; [2]", "value": "> 100000", "unit": "nM"}, {"measurement": "TGI", "setting": "OVCAR-4; read-out: Log TGI (converted)", "value": 3470, "unit": "nM"}, {"measurement": "Activity", "setting": "HCT-116", "value": "inactive"}, {"measurement": "GI50", "setting": "HCT-116; HCT-116, 48 h", "value": "< 10", "unit": "nM"}, {"measurement": "TGI", "setting": "HCT-116; HCT-116, 48 h, read-out: Log TGI (converted)", "value": 100, "unit": "nM"}, {"measurement": "GI50", "setting": "SN12C", "value": 174, "unit": "nM"}, {"measurement": "CC50", "setting": "SN12C; [2]", "value": 813, "unit": "nM"}, {"measurement": "TGI", "setting": "SN12C; read-out: Log TGI (converted)", "value": 380, "unit": "nM"}, {"measurement": "GI50", "setting": "MOLT-4", "value": "< 10", "unit": "nM"}, {"measurement": "Activity", "setting": "SK-MEL-2", "value": "inactive"}, {"measurement": "GI50", "setting": "SK-MEL-2; SK-MEL-2, 48 h", "value": 166, "unit": "nM"}, {"measurement": "IC50", "setting": "L929", "value": 210, "unit": "nM"}, {"measurement": "GI50", "setting": "PC-3", "value": 170, "unit": "nM"}, {"measurement": "CC50", "setting": "PC-3; [2]", "value": 3020, "unit": "nM"}, {"measurement": "GI50", "setting": "TK-10", "value": 288, "unit": "nM"}, {"measurement": "CC50", "setting": "TK-10; [2]", "value": 3980, "unit": "nM"}, {"measurement": "GI50", "setting": "NCI-H226", "value": 174, "unit": "nM"}, {"measurement": "CC50", "setting": "NCI-H226; [2]", "value": 22900, "unit": "nM"}, {"measurement": "TGI", "setting": "NCI-H226; read-out: Log TGI (converted)", "value": 479, "unit": "nM"}]}
